Reference: article PMC10883374 (Science Advances, 2022)
Positions count from the first letter of the chain named. “Also recorded” adds a separate entry of the source.

Tests used:
[1] = target: hSAMTOR; conditions: read-out: dissociation constant (Kd); cited from earlier work
[2] = target: F135A mutant dSAMTOR (Drosophila melanogaster, UniProt Q9W138, F135A); assay: ITC ligand binding, F135A dSAMTOR
In short: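 Tag-free dSAMTOR, expressed as His6-SUMO fusion in E. coli BL21(DE3), purified by Ni-NTA and gel filtration into 10 mM Hepes pH 7.5, 150 mM NaCl, 1 mM DTT. At 25°C, 1 mM SAM or SAH was titrated into 0.2 mM protein over 20 injections, with a background titration into buffer. Single-site fit gave Kd, ΔH and n; ΔG and ΔS were calculated. Runs: three for measurable binding, two for undetectable binding.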

[3] = target: T1, hSAMTOR (WT) interaction with GATOR1-KICSTOR (Homo sapiens, UniProt Q1RMZ1); type: biochemical; conditions: WT full-length hSAMTOR, HEK 293T cell lysates, 0.5 mM SAM
T1 sequence (Q1RMZ1 1-405): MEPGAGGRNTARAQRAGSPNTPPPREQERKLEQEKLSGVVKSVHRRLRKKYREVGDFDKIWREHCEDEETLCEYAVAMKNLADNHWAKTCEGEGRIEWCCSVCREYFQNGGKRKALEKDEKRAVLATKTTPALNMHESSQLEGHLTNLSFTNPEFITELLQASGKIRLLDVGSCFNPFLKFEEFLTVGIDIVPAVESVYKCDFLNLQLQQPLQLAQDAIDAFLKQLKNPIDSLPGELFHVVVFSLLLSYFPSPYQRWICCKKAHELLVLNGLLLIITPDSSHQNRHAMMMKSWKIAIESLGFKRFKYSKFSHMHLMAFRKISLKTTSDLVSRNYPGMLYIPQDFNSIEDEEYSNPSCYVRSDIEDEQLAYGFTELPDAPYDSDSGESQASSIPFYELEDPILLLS

[4] = target: T2, R95A hSAMTOR interaction with GATOR1-KICSTOR (Homo sapiens, UniProt Q1RMZ1, R95A); assay: Co-IP of Flag-hSAMTOR-R95A with HA-Nprl3 and Myc-Kaptin with or without SAM; type: biochemical; conditions: HEK 293T cell lysates, 0.5 mM SAM
T2 sequence (Q1RMZ1 1-405 R95A): T1 sequence (Q1RMZ1 1-405) with R95A

F135A mutant dSAMTOR, sequence (Q9W138 whole entry F135A, the tested form may be a part): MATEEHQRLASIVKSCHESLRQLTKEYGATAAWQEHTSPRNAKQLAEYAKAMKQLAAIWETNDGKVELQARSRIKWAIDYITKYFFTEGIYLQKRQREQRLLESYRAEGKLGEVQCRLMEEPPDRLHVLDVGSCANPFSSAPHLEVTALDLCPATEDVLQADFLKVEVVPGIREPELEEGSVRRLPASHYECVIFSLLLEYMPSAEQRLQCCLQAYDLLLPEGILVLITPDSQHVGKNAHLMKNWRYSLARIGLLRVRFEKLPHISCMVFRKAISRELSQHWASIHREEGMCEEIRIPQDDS

Q: Which Kd [1] does the source give for C[S+](CC[C@H](N)C(=O)[O-])C[C@H]1O[C@@H](n2cnc3c(N)ncnc32)[C@H](O)[C@@H]1O (stereo partly shown) [SAM, S-adenosylmethionine] here?
A: Its Kd is 7 µM.

Q: What about the Kd [2] of the same compound?
A: The Kd was 6.46 ± 0.4 µM.

Q: What about the “increase of binding affinity compared to the WT dSAMTOR” value ([2]; F135A vs WT dSAMTOR, ITC) of the same compound?
A: Its value is < 2 fold.

Q: And the n value ([2]; ITC, 25°C, F135A dSAMTOR)?
A: The n value was 0.79 ± 0.01.

Q: What about the ΔH ([2]; ITC, 25°C, F135A dSAMTOR) of the same compound?
A: The ΔH was -5.24 ± 0.11 kcal/mol.

Q: And the “effect of SAM on interaction of hSAMTOR with GATOR1-KICSTOR (co-IP)” value [3]?
A: The value was “essentially disrupts its interactions with GATOR1-KICSTOR; also recorded: substantially weakens the interaction”.

Q: What about the “effect of SAM on interaction of hSAMTOR with GATOR1-KICSTOR (co-IP)” value [4] of the same compound?
A: Its value is “comparable interactions with GATOR1 and KICSTOR in both the absence and presence of SAM”.
